Reference: ChEMBL document CHEMBL4002594, “Novel inhibitors of Plasmodium falciparum based on 2,5-disubstituted furans” (Eur J Med Chem, 2017)

Key:
Type in all cases: ADME, organism-based
[1] = Plasma concentration in Sprague-Dawley rat at 1 mg/kg, iv administered as 10 mins infusion measured at 5.17 hrs by LC-MS analysis
Summary of the method: (§1)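 Male Sprague Dawley rats were dosed IV (nominal 1 mg/kg; 0.9 mg/kg actual) or orally (nominal 20 mg/kg; 19 mg/kg actual). Plasma concentration–time profiles were determined, with n=2 rats per time point, and mean and range reported.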

[2] = Plasma concentration in Swiss outbred mouse at 48 mg/kg administered via oral gavage at 10 hrs by LC-MS analysis
Summary of the method: (§2)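 Single oral administration of 48 mg/kg to male Swiss outbred mice. Plasma concentration-time profile reported as the mean and range of n=2 mice per time point.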

[3] = Plasma concentration in Swiss outbred mouse at […], iv at 4 hrs by LC-MS analysis
[4] = (§3) Plasma concentration in Sprague-Dawley rat at 1 mg/kg, iv administered as 10 mins infusion measured at […] by LC-MS analysis
[5] = Plasma concentration in Sprague-Dawley rat at 1 mg/kg, iv administered as 10 mins infusion measured at 1.17 hrs by LC-MS analysis; summary of the method: as §1
[6] = Plasma concentration in Sprague-Dawley rat at 20 mg/kg administered via oral gavage at 5 hrs by LC-MS analysis; summary of the method: as §1
[7] = (§4) Plasma concentration in Swiss outbred mouse at […], iv at […] by LC-MS analysis
[8] = Plasma concentration in Sprague-Dawley rat at 1 mg/kg, iv administered as 10 mins infusion measured at 0.08 hrs by LC-MS analysis; summary of the method: as §1
[9] = Plasma concentration in Swiss outbred mouse at 48 mg/kg administered via oral gavage at 4 hrs by LC-MS analysis; summary of the method: as §2
[10] = Plasma concentration in Swiss outbred mouse at […], iv at 10 hrs by LC-MS analysis
[11] = Plasma concentration in Sprague-Dawley rat at 1 mg/kg, iv administered as 10 mins infusion measured at 0.5 hrs by LC-MS analysis; summary of the method: as §1
[12] = Plasma concentration in Swiss outbred mouse at 48 mg/kg administered via oral gavage at 24 hrs by LC-MS analysis; summary of the method: as §2
[13] = Plasma concentration in Swiss outbred mouse at 48 mg/kg administered via oral gavage at 0.5 hrs by LC-MS analysis; summary of the method: as §2
[14] = Plasma concentration in Swiss outbred mouse at 48 mg/kg administered via oral gavage at 7.5 hrs by LC-MS analysis; summary of the method: as §2
[15] = Plasma concentration in Swiss outbred mouse at […], iv at 24 hrs by LC-MS analysis
[16] = Plasma concentration in Swiss outbred mouse at […], iv at 2 hrs by LC-MS analysis
[17] = Plasma concentration in Swiss outbred mouse at 48 mg/kg administered via oral gavage at 2 hrs by LC-MS analysis; summary of the method: as §2
[18] = as §3; remark: listed apart in the source
[19] = (§5) Plasma concentration in Sprague-Dawley rat at 20 mg/kg administered via oral gavage at […] by LC-MS analysis
[20] = Plasma concentration in Swiss outbred mouse at 48 mg/kg administered via oral gavage at 1 hr by LC-MS analysis; summary of the method: as §2
[21] = Plasma concentration in Sprague-Dawley rat at 20 mg/kg administered via oral gavage at 0.5 hrs by LC-MS analysis; summary of the method: as §1
[22] = Plasma concentration in Sprague-Dawley rat at 20 mg/kg administered via oral gavage at 1 hr by LC-MS analysis; summary of the method: as §1
[23] = Plasma concentration in Sprague-Dawley rat at 1 mg/kg, iv administered as 10 mins infusion measured at 10.17 hrs by LC-MS analysis; summary of the method: as §1
[24] = Plasma concentration in Swiss outbred mouse at […], iv at 0.033 hrs by LC-MS analysis
[25] = Plasma concentration in Swiss outbred mouse at 48 mg/kg administered via oral gavage at […] by LC-MS analysis
[26] = Plasma concentration in Swiss outbred mouse at […], iv at 7.5 hrs by LC-MS analysis
[27] = Plasma concentration in Swiss outbred mouse at […], iv at 1 hr by LC-MS analysis
[28] = Plasma concentration in Swiss outbred mouse at […], iv at 0.5 hrs by LC-MS analysis
[29] = as §4; remark: listed apart in the source
[30] = Plasma concentration in Sprague-Dawley rat at 1 mg/kg, iv administered as 10 mins infusion measured at 16.17 hrs by LC-MS analysis; summary of the method: as §1
[31] = Plasma concentration in Sprague-Dawley rat at 20 mg/kg administered via oral gavage at 4 hrs by LC-MS analysis; summary of the method: as §1
[32] = Plasma concentration in Sprague-Dawley rat at 1 mg/kg, iv administered as 10 mins infusion measured at 24.17 hrs by LC-MS analysis; summary of the method: as §1
[33] = as §5; remark: listed apart in the source
[34] = Plasma concentration in Swiss outbred mouse at […], iv at 0.008 hrs by LC-MS analysis
[35] = Plasma concentration in Sprague-Dawley rat at 1 mg/kg, iv administered as 10 mins infusion measured at 2.67 hrs by LC-MS analysis; summary of the method: as §1
[36] = Plasma concentration in Swiss outbred mouse at […], iv at 0.08 hrs by LC-MS analysis

concentration at 5.17 h [1]: 35 nM
concentration at 10 h [2]: 192 nM
concentration at 4 h [3]: 29 nM
concentration at […] [4]: 255 nM
concentration at 1.17 h [5]: 29 nM
concentration at 5 h [6]: 27 nM
concentration at […] [7]: 310 nM
concentration at 0.08 h [8]: 334 nM
concentration at 4 h [9]: 132 nM
concentration at 10 h [10]: 23 nM
concentration at 0.5 h [11]: 36 nM
concentration at 24 h [12]: 208 nM
concentration at 0.5 h [13]: 812 nM
concentration at 7.5 h [14]: 239 nM
concentration at 24 h [15]: 22 nM
concentration at 2 h [16]: 26 nM
concentration at 2 h [17]: 494 nM
concentration at […] [18]: 71 nM
concentration at […] [19]: 45.5 nM
concentration at 1 h [20]: 693 nM
concentration at 0.5 h [21]: 65 nM
concentration at 1 h [22]: 80 nM
concentration at 10.17 h [23]: 29 nM
concentration at 0.033 h [24]: 149 nM
concentration at […] [25]: 171 nM
concentration at 7.5 h [26]: 31 nM
concentration at 1 h [27]: 43 nM
concentration at 0.5 h [28]: 44 nM
concentration at […] [29]: 54 nM
concentration at 16.17 h [30]: 25 nM
concentration at 4 h [31]: 28 nM
concentration at 24.17 h [32]: 20 nM
concentration at […] [33]: 50 nM
concentration at 0.008 h [34]: 841 nM
concentration at 2.67 h [35]: 20 nM
concentration at 0.08 h [36]: 80 nM
SMILES: CN(C)CCCNc1ccc(-c2ccc(F)c(Cl)c2)o1
